Test results as given in ChEMBL document CHEMBL4765236, “Insights into the Antimicrobial Activity and Cytotoxicity of Engineered α-Helical Peptide Amphiphiles” (J Med Chem, 2016).
Calls of active or inactive are those of the source. No cut-off for these calls is given here.

Key:
[1] = test system: Erythrocyte; assay: Hemolytic activity against human red blood cells assessed as hemoglobin release at 64 uM measured after 1 hr by microplate reader analysis; type: ADME, cell-based
Summary of the method: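 Fresh heparinized human RBCs washed three times in 10 mM PBS pH 7.4 and resuspended to about 1% (v/v) (5.4 × 10^8 cells/mL). Mixed 1:1 with peptide in PBS for 1 h at 37 °C, then centrifuged. Supernatant hemoglobin read at A540. PBS set as 0% and 0.1% Triton X-100 as 100% hemolysis. MHC is the concentration causing 10% hemolysis.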

[2] = test system: Listeria monocytogenes; assay: Antibacterial activity against Listeria monocytogenes CICC 21662 assessed as bacterial growth inhibition incubated for 18 to 24 hrs by microtiter broth dilution method; type: functional; details: time 18-24 hrs
Summary of the method: (§1)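 Log-phase cells (grown overnight at 37 °C, subcultured in MHB) diluted to 10^5 CFU/mL in MHB and mixed 1:1 with serial peptide dilutions prepared in 0.01% acetic acid/0.2% BSA. Incubated 37 °C for 18-24 h. MIC is the lowest concentration giving no growth by OD492. Reported as the average of 3-5 independent experiments.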

[3] = test system: Staphylococcus aureus; assay: Antibacterial activity against methicillin resistant Staphylococcus aureus ATCC 43300 assessed as bacterial growth inhibition incubated for 18 to 24 hrs by microtiter broth dilution method; type: functional; details: time 18-24 hrs
Summary of the method: (§2)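 Log-phase bacteria grown at 37 °C in MHB, diluted to 10^5 CFU/mL, mixed 1:1 with serial peptide dilutions (peptide diluted in 0.01% acetic acid, 0.2% BSA); 37 °C for 18-24 h. MIC read by OD492 as lowest concentration giving no growth; mean of 3-5 independent experiments.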

[4] = test system: Salmonella enteritidis; assay: Antibacterial activity against Salmonella enteritidis CICC 21527 assessed as bacterial growth inhibition incubated for 18 to 24 hrs by microtiter broth dilution method; type: functional, Salmonella enterica subsp. enterica serovar Enteritidis; details: Salmonella enterica, time 18-24 hrs; summary of the method: as §1
[5] = test system: Salmonella typhimurium; assay: Antibacterial activity against Salmonella typhimurium CMCC 51005 assessed as bacterial growth inhibition incubated for 18 to 24 hrs by microtiter broth dilution method; type: functional, Salmonella enterica subsp. enterica serovar Typhimurium; details: Salmonella enterica, time 18-24 hrs; summary of the method: as §1
[6] = test system: RAW264.7; assay: Cytotoxicity against mouse RAW264.7 cells assessed as increase in cell viability at 64 uM incubated for 24 hrs by MTT assay relative to control; type: cell-based; details: raw264.7, 24 h
Summary of the method: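 RAW264.7 macrophages were grown in DMEM with 10% FBS, 2 mM glutamine and penicillin/streptomycin at 37 °C in 5% CO2. Cells seeded at 1.0-2.0 × 10^4 per well and treated with peptide (final 0.25-64 µM) for 24 h at 37 °C. MTT at 0.5 mg/mL added for 4 h, formazan dissolved in DMSO, read at 570 nm.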

[7] = test system: Salmonella enterica subsp. enterica serovar Paratyphi B; assay: Antibacterial activity against Salmonella paratyphi B CICC 21495 assessed as bacterial growth inhibition incubated for 18 to 24 hrs by microtiter broth dilution method; type: functional; details: time 18-24 hrs; summary of the method: as §2
[8] = test system: Salmonella paratyphi; assay: Antibacterial activity against Salmonella paratyphi C CICC 21512 assessed as bacterial growth inhibition incubated for 18 to 24 hrs by microtiter broth dilution method; type: functional; details: Salmonella enterica, time 18-24 hrs; summary of the method: as §2
[9] = test system: Staphylococcus aureus; assay: Antibacterial activity against Staphylococcus aureus GIM 1.160 assessed as bacterial growth inhibition incubated for 18 to 24 hrs by microtiter broth dilution method; type: functional; details: time 18-24 hrs; summary of the method: as §1
[10] = test system: Staphylococcus aureus; assay: Antibacterial activity against Staphylococcus aureus ATCC 29213 assessed as bacterial growth inhibition incubated for 18 to 24 hrs in presence of 4.5 mM KCl by microtiter broth dilution method (reference value: 0.43 to > 71.5 uM); type: functional; details: time 18-24 hrs
[11] = test system: Escherichia coli; assay: Antibacterial activity against Escherichia coli ATCC 25922 assessed as bacterial growth inhibition incubated for 18 to 24 hrs by microtiter broth dilution method; type: functional; details: time 18-24 hrs; summary of the method: as §1
[12] = test system: Micrococcus luteus; assay: Antibacterial activity against Micrococcus luteus CMCC 28001 assessed as bacterial growth inhibition incubated for 18 to 24 hrs by microtiter broth dilution method; type: functional; details: time 18-24 hrs; summary of the method: as §1
[13] = test system: Listeria monocytogenes; assay: Antibacterial activity against Listeria monocytogenes CICC 21633 assessed as bacterial growth inhibition incubated for 18 to 24 hrs by microtiter broth dilution method; type: functional; details: time 18-24 hrs; summary of the method: as §1
[14] = test system: Escherichia coli; assay: Antibacterial activity against Escherichia coli O157:H7 CICC 21530 assessed as bacterial growth inhibition incubated for 18 to 24 hrs in presence of 6 mM NH4Cl by microtiter broth dilution method (reference value: 0.85 to > 71.5 uM); type: functional; details: time 18-24 hrs
[15] = test system: Escherichia coli; assay: Bactericidal activity against Escherichia coli O157:H7 CICC 21530 assessed as bacterial killing at 1 times MIC by time kill assay; type: functional, organism-based; details: time 1085.0 min, TDE = time-dependent effect
[16] = test system: Escherichia coli; assay: Antibacterial activity against Escherichia coli O157:H7 CICC 21530 assessed as bacterial growth inhibition incubated for 18 to 24 hrs in presence of 150 mM NaCl by microtiter broth dilution method (reference value: 0.85 to > 71.5 uM); type: functional; details: time 18-24 hrs
[17] = test system: HepG2; assay: Cytotoxicity against human HepG2 cells assessed as reduction in cell viability incubated for 24 hrs by MTT assay; type: functional, cell-based
Summary of the method: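 HepG2 survival measured by MTT assay over a peptide range of 0.25-64 µM.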

[18] = test system: Escherichia coli; assay: Antibacterial activity against Escherichia coli O157:H7 CICC 21530 assessed as bacterial growth inhibition incubated for 18 to 24 hrs in presence of 4.5 mM KCl by microtiter broth dilution method (reference value: 0.85 to > 71.5 uM); type: functional; details: time 18-24 hrs
[19] = test system: Staphylococcus aureus; assay: Antibacterial activity against Staphylococcus aureus ATCC 29213 assessed as bacterial growth inhibition incubated for 18 to 24 hrs in presence of 1 mM MgCl2 by microtiter broth dilution method (reference value: 0.43 to > 71.5 uM); type: functional; details: time 18-24 hrs
[20] = test system: Staphylococcus aureus; assay: Antibacterial activity against Staphylococcus aureus ATCC 29213 assessed as bacterial growth inhibition incubated for 18 to 24 hrs in presence of […] by microtiter broth dilution method (reference value: 0.43 to > 71.5 uM); type: functional; details: time 18-24 hrs
[21] = test system: Cell membrane; assay: Induction of inner membrane permeabilization in Escherichia coli O157:H7 CICC 21530 assessed as cytoplasmic beta-galactosidase release at 1 times MIC using ONPG as substrate by […]; type: subcellular
[22] = test system: Candida albicans; assay: Antifungal activity against Candida albicans ATCC 10231 assessed as fungal growth inhibition incubated for 18 to 24 hrs by microtiter broth dilution method; type: functional; details: time 18-24 hrs; summary of the method: as §1
[23] = test system: Cell membrane; assay: Induction of cell membrane depolarization in Escherichia coli O157:H7 CICC 21530 assessed as increase in fluorescence intensity at 0.5 to 2 times MIC preincubated for 90 mins followed by KCl addition and measured after 15 to 30 mins by DiSC3-5 staining based fluorescence spectroscopic technique; type: subcellular; details: time 105-120 min
[24] = test system: Escherichia coli; assay: Antibacterial activity against Escherichia coli O157:H7 CICC 21530 assessed as bacterial growth inhibition incubated for 18 to 24 hrs in presence of 1 mM MgCl2 by microtiter broth dilution method (reference value: 0.85 to > 71.5 uM); type: functional; details: time 18-24 hrs
[25] = test system: Staphylococcus aureus; assay: Antibacterial activity against Staphylococcus aureus ATCC 29213 assessed as bacterial growth inhibition incubated for 18 to 24 hrs in presence of 6 mM NH4Cl by microtiter broth dilution method (reference value: 0.43 to > 71.5 uM); type: functional; details: time 18-24 hrs
[26] = test system: Escherichia coli; assay: Antibacterial activity against Escherichia coli O157:H7 CICC 21530 assessed as bacterial growth inhibition incubated for 18 to 24 hrs by microtiter broth dilution method; type: functional; details: time 18-24 hrs; summary of the method: as §2

Substance | Activity [1] | MIC [2] [µM] | MIC [3] [µM] | MIC [4] [µM] | MIC [5] [µM] | Activity [6] [%] | MIC [7] [µM] | MIC [8] [µM] | MIC [9] [µM] | MIC [10] [µM] | MIC [11] [µM] | MIC [12] [µM] | MIC [13] [µM] | MIC [14] [µM] | Activity [15] | MIC [16] [µM] | Activity [17] | MIC [18] [µM] | MIC [19] [µM] | MIC [20] [µM] | further results
H-WGEAFSAGVHRLANGGNG-NH2 | Non-Toxic | > 71.2 | > 71.2 | > 71.2 | > 71.2 | 73.62 | > 71.2 | > 71.2 | > 71.2 | > 71.2 | > 71.2 | > 71.2 | > 71.2 | > 71.2 | Tde | > 71.2 | Dose-dependent effect | > 71.2 | > 71.2 | > 71.2 | Activity [21]: inactive; MIC [22]: > 71.2 µM; Activity [23]: Active; MIC [24]: > 71.2 µM; MIC [25]: > 71.2 µM; MIC [26]: > 71.2 µM
H-WGRAFSAGVHRLANGGNG-NH2 | Non-Toxic | > 70.1 | > 70.1 | > 70.1 | > 70.1 | 77.58 | > 70.1 | > 70.1 | 70.1 | > 70.1 | > 70.1 | > 70.1 | > 70.1 | > 70.1 | Tde | > 70.1 | Dose-dependent effect | > 70.1 | > 70.1 | > 70.1 | Activity [21]: inactive; MIC [22]: > 70.1 µM; Activity [23]: Active; MIC [24]: > 70.1 µM; MIC [25]: > 70.1 µM; MIC [26]: > 70.1 µM
H-WGRAFRRLVRRLARGLRR-NH2 | Non-Toxic | 1.74 | 6.97 | > 55.8 | 13.9 | 64.79 | 6.97 | 3.49 | 1.74 | 0.87 | 27.9 | 27.9 | 1.74 | 3.49 | Tde | 13.9 | Dose-dependent effect | 3.49 | 1.74 | > 55.8 | Activity [21]: inactive; MIC [22]: 13.9 µM; Activity [23]: Active; MIC [24]: 6.97 µM; MIC [25]: 1.74 µM; MIC [26]: 6.97 µM
H-WLRAFRRLVRRLARGLRR-NH2 | Non-Toxic | 0.21 | 0.85 | 6.81 | 6.81 | 40.73 | 0.85 | 0.43 | 0.43 | 0.21 | 1.7 | 0.43 | 0.21 | 0.85 | Tde | 3.4 | Dose-dependent effect | 0.85 | 0.21 | 55 | IC50 ([17]; HepG2, 24 h): 32 µM; Activity [21]: Active; MIC [22]: 3.4 µM; Activity [23]: Active; MIC [24]: 0.85 µM; MIC [25]: 0.43 µM; MIC [26]: 0.85 µM
